Columns and labels:
Format in all cases: functional, cell-based
[1] = system: HL-60; assay: Cytotoxicity against human HL60 cells assessed as growth inhibition after 48 hrs by MTS assay; conditions: HL-60, 48 h
Method in brief: (§1)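 Cell lines from ATCC, grown in RPMI-1640 or DMEM with 10% FBS at 37 °C, 5% CO2. Cells seeded, incubated 12 h at 37 °C, then screened at 40 μM for 48 h with MTS read-out. Where growth inhibition reached 50%, retested at 0.064, 0.32, 1.6, 8 and 40 μM in triplicate. Cisplatin and paclitaxel were positive controls. IC50 by Reed and Muench method.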

[2] = system: SMMC-7721; assay: Cytotoxicity against human SMMC7721 cells assessed as growth inhibition after 48 hrs by MTS assay; conditions: SMMC-7721, 48 h; method in brief: as §1
[3] = system: A549; assay: Cytotoxicity against human A549 cells assessed as growth inhibition after 48 hrs by MTS assay; conditions: A549, 48 h; method in brief: as §1
[4] = system: MCF7; assay: Cytotoxicity against human MCF7 cells assessed as growth inhibition after 48 hrs by MTS assay; conditions: MCF7, 48 h; method in brief: as §1
[5] = system: SW480; assay: Cytotoxicity against human SW480 cells assessed as growth inhibition after 48 hrs by MTS assay; conditions: SW480, 48 h; method in brief: as §1
[6] = system: RAW264.7; assay: Inhibition of nitric oxide production in LPS-stimulated mouse RAW264.7 cells after 18 hrs by griess reagent based plate reader analysis; conditions: RAW264.7, 18 h
Method in brief: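 RAW264.7 macrophages seeded at 2 × 10^5 cells/well. Treated with serial dilutions (top concentration 25 μM), then stimulated with LPS 1 μg/mL for 18 h. Supernatant NO measured with Griess reagents, absorbance 550 nm. MG-132 was the positive control. Viability was checked in parallel by MTT (595 nm) to exclude cytotoxic interference.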

IC50 [6] [µM]	SMILES	IC50 [1] [µM]	IC50 [2] [µM]	IC50 [3] [µM]	IC50 [4] [µM]	IC50 [5] [µM]
16.8	C=C1C(=O)[C@]23[C@H](O)[C@H]1[C@@H](O)C[C@H]2[C@]1(C)CCC[C@](C)(CO)[C@H]1C[C@H]3OC(C)=O	> 10	> 10	> 10	> 10	6.9
16.5	C=C1C(=O)[C@@]23[C@H](O)C[C@@H]4[C@@](C)(CO)CCC[C@@]4(C)[C@@H]2C[C@H](O)[C@@H]1[C@H]3OC(C)=O	> 10	> 10	> 10	> 10	8.6
5	C=C1C(=O)[C@]23[C@H](O)[C@H]1[C@@H](O)C[C@H]2[C@]1(C)CCC[C@](C)(COC(C)=O)[C@H]1C[C@H]3OC(C)=O	2.9	3.5	2.7	1.6	0.9
3.5	C=C1C(=O)[C@]23C[C@H]1[C@@H](O)C[C@H]2[C@]1(C)CCC[C@](C)(CO)[C@H]1C[C@H]3O	3.6	4	4.4	4.9	1.4
–	C=C1[C@H]2[C@@H](O)[C@@]3([C@H](O)C[C@@H]4[C@@](C)(CO)CCC[C@@]4(C)[C@@H]3C[C@@H]2O)[C@@H]1O	> 10	> 10	> 10	> 10	> 10
–	C=C1C(=O)[C@@]23[C@H](O)C[C@@H]4C(C)(C)[C@H](O)CC[C@@]4(C)[C@@H]2[C@@H](O)[C@H](O)[C@@H]1[C@H]3O	> 10	> 10	> 10	> 10	> 10
–	C=C1C(=O)[C@@]23[C@H](O)C[C@@H]4[C@@](C)(CO)[C@H](O)CC[C@@]4(C)[C@@H]2C[C@H](O)[C@@H]1[C@H]3O	> 10	> 10	> 10	> 10	> 10
–	C=C1[C@@H]2CC[C@H]3[C@]4(C)CCC(=O)[C@](C)(CO)[C@H]4CC[C@]3(C2)[C@@H]1O	> 10	> 10	> 10	> 10	> 10
4.7	C=C1C(=O)[C@@]23CC[C@@H]4[C@@](C)(CO)[C@H](O)CC[C@@]4(C)[C@@H]2C[C@H](O)[C@@H]1C3	4.1	4.1	3.7	4.8	2.7
2.5	C=C1C(=O)[C@@]23C[C@H](O)[C@@H]4C(C)(C)CCC[C@@]4(C)[C@@H]2[C@@H](O)C[C@@H]1[C@H]3O	4.8	5.1	5.1	3.7	2.3
1.1	C=C1C(=O)[C@@]23CC(=O)[C@@H]4C(C)(C)CCC[C@@]4(C)[C@@H]2[C@@H](O)C[C@@H]1[C@H]3O	3.1	0.8	1	1.6	1
1.9	C=C1C(=O)[C@@]23CC[C@H]4[C@@](C)(CCC[C@]4(C)C=O)[C@@H]2C[C@H](O)[C@@H]1[C@H]3O	3.2	1.4	0.9	1.7	1
23.9	C=C1[C@H]2C[C@@]3(CC[C@@H]4[C@@](C)(CO)CCC[C@@]4(C)[C@@H]3C[C@@H]2O)[C@@H]1O	> 10	> 10	> 10	> 10	> 10
–	C=C1C(=O)[C@@]23[C@H](O)C[C@@H]4[C@@](C)(CO)CCC[C@@]4(CO)[C@@H]2C[C@H](O)[C@@H]1[C@H]3O	> 10	> 10	> 10	> 10	> 10
7.2	C=C1C(=O)[C@]23[C@H](O)[C@H]1[C@@H](O)[C@H](O)[C@H]2[C@]1(C)CCCC(C)(C)[C@H]1C[C@H]3OC(C)=O	8.8	5.8	> 10	> 10	4.7
4.8	C=C1C(=O)[C@@]23CC[C@@H]4[C@@](C)(CO)CCC[C@@]4(C)[C@@H]2C[C@H](O)[C@@H]1[C@H]3O	8.8	4	> 10	> 10	4
–	C=C1C(=O)[C@@]23[C@H](O)C[C@@H]4[C@@](C)(CO)[C@@H](O)CC[C@@]4(C)[C@@H]2CC(=O)[C@@H]1[C@H]3O	> 10	> 10	> 10	> 10	> 10
–	C=C1[C@@H]2C[C@H](OC(C)=O)[C@H]3[C@]4(C)[C@@H](OC(C)=O)C[C@H](O)C(C)(C)[C@H]4C(=O)[C@H](OC(C)=O)[C@]3(C2)[C@@H]1O [ADENANTHIN J]	> 10	> 10	> 10	> 10	> 10
–	C=C1[C@@H]2C[C@H](OC(C)=O)[C@H]3[C@]4(C)[C@@H](OC(C)=O)C[C@H](O)C(C)(C)[C@H]4C(=O)[C@H](O)[C@]3(C2)[C@@H]1OC(C)=O [ADENANTHIN K]	> 10	> 10	> 10	> 10	> 10
–	C=C1[C@H]2[C@@H](O)[C@@]3([C@H](O)C[C@@H]4[C@@](C)(CO)CCC[C@@]4(C)[C@@H]3C[C@@H]2O)[C@@H]1OC(C)=O [ALBOPILOSIN B]	> 10	> 10	> 10	> 10	> 10
–	C=C1[C@@H]2C[C@H](OC(C)=O)[C@H]3[C@]4(C)[C@@H](OC(C)=O)C[C@H](O)C(C)(C)[C@H]4C(=O)[C@H](O)[C@]3(C2)[C@@H]1O [NERVONIN E]	> 10	> 10	> 10	> 10	> 10
–	C=C1[C@@H]2C[C@H](O)[C@H]3[C@]4(C)[C@@H](OC(C)=O)C[C@H](O)C(C)(C)[C@H]4[C@@H](OC(C)=O)[C@H](OC(C)=O)[C@]3(C2)[C@@H]1O [NERVONIN G]	> 10	> 10	> 10	> 10	> 10
–	CC(=O)O[C@H]1C(=O)[C@@]2(C)[C@H]([C@H](OC(=O)c3ccccc3)[C@]3(O)C[C@H](OC(=O)[C@H](O)[C@@H](NC(=O)c4ccccc4)c4ccccc4)C(C)=C1C3(C)C)[C@]1(OC(C)=O)CO[C@@H]1C[C@@H]2O [PACLITAXEL]	< 0.008	< 0.008	< 0.008	< 0.008	< 0.008
–	C=C1C(=O)[C@@]23[C@H](O)C[C@@H]4[C@@](C)(CO)CCC[C@@]4(C)[C@@H]2[C@@H](O)C[C@@H]1[C@H]3O [RABDOKUNMIN D]	> 10	> 10	> 10	> 10	> 10

From ChEMBL document CHEMBL3233000, “Cytotoxic ent-kaurane diterpenoids from Isodon wikstroemioides” (J Nat Prod, 2014)
